Results taken from ChEMBL document CHEMBL1136933 (J Med Chem, 2009).

How the values were obtained:
[1] = AUC (0 to 6 hrs) in Sprague-Dawley rat plasma at 10 mg/kg, ip; assay type: ADME, organism-based; parameters: time < 6 hr, dose 10 mg/kg, route intraperitoneal
Procedure, shortened: (§1)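 Male Sprague-Dawley rats (225-250 g) dosed ip at 10 mg/kg as a 5 mg/ml micro-suspension in 10% Tween 80 in sterile water. Plasma and brain sampled at 0.5, 1, 3 and 6 h, three animals per time point. Quantified by protein precipitation and LC-MS/MS against an internal standard. Brain values corrected for residual blood. PK parameters derived by noncompartmental analysis.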

[2] = Tmax in Sprague-Dawley rat plasma at 10 mg/kg, ip; assay type: ADME, organism-based; parameters: dose 10 mg/kg, route intraperitoneal; procedure, shortened: as §1
[3] = Cmax in Sprague-Dawley rat brain at 10 mg/kg, ip within 1 hr; assay type: ADME, organism-based; parameters: dose 10 mg/kg, route intraperitoneal; procedure, shortened: as §1
[4] = molecular target: T1, Muscarinic acetylcholine receptor M5 (Homo sapiens) (UniProt P08912); test: Activation of human muscarinic M5 receptor expressed in CHO cells coexpressing Gq protein assessed as increase in acetylcholine affinity at 30 uM by [3H]NMS competition binding assay relative to control; assay type: cell-based
T1 sequence (whole entry): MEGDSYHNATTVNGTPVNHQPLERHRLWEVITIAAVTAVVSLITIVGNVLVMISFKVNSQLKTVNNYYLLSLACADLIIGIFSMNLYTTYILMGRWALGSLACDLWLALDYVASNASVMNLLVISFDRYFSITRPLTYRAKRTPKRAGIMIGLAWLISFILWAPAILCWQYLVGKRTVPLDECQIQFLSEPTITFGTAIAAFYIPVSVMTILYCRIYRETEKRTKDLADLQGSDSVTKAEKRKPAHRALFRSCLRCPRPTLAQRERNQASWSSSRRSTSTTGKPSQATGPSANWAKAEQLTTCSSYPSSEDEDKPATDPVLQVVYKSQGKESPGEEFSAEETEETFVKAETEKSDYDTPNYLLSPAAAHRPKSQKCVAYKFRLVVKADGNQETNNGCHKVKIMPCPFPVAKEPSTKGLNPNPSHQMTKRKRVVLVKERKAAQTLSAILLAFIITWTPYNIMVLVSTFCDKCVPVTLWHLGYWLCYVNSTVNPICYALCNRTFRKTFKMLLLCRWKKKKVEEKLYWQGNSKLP

[5] = AUC (0 to 6 hrs) in Sprague-Dawley rat brain at 10 mg/kg, ip; assay type: ADME, organism-based; parameters: time < 6 hr, dose 10 mg/kg, route intraperitoneal; procedure, shortened: as §1
[6] = Elimination half life in Sprague-Dawley rat brain at 10 mg/kg, ip; assay type: ADME, organism-based; parameters: dose 10 mg/kg, route intraperitoneal; settings: read-out: beta t1/2 (converted); procedure, shortened: as §1
[7] = molecular target: T2, Muscarinic acetylcholine receptor M1 (Rattus norvegicus, UniProt P08482); test: Activation of rat muscarinic M1 receptor expressed in CHO cells co-expressing Gq protein assessed as potentiation of acetylcholine-induced intracellular Ca2+ mobilization; assay type: functional, cell-based
T2 sequence (P08482 whole entry): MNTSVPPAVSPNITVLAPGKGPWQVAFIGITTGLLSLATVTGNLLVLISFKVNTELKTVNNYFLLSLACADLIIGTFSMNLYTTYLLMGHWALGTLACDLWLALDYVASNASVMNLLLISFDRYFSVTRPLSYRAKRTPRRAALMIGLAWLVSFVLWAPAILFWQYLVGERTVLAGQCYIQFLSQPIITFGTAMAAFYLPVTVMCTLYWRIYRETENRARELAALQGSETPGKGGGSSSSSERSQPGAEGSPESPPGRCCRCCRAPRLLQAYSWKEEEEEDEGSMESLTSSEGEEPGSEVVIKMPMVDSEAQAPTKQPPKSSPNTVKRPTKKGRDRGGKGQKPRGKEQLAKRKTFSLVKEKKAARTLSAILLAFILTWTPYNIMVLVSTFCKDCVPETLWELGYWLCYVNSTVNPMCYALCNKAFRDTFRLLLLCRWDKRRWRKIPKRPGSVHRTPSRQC

[8] = molecular target: T3, Muscarinic acetylcholine receptor M1 (Rattus norvegicus) (UniProt P08482); test: Activation of rat muscarinic M1 receptor expressed in CHO cells co-expressing Gq protein assessed as potentiation of acetylcholine-induced intracellular Ca2+ mobilization at 30 uM relative to acetylcholine; assay type: functional, cell-based
T3 sequence (whole entry): T2 sequence (P08482 whole entry)

[9] = Selectivity ratio of EC50 for rat muscarinic M4 receptor to EC50 for human muscarinic M5 receptor

**Q.** What does the source list for `COc1ccc(CN2C(=O)C(=O)c3cc(OC(F)(F)F)ccc32)cc1`?
**A.** AUC(0-t) at 6 h [1]: 621 ng·h/mL; Tmax [2]: 1 h; Cmax [3]: 43.1 ng/mL; fold change (FC) [4]: 10; AUC(0-t) at 6 h [5]: 159 ng·h/mL; half-life [6]: 3.69 h; EC50 [7]: > 30 µM; %max [8]: 12.7%; Ratio EC50 [9]: > 30
